Tests used:
[1] = tested on: Plasmodium falciparum; assay: Antimalarial activity against Plasmodium falciparum TM90-C2B; format: functional, organism-based
[2] = tested on: Plasmodium falciparum; assay: Antimalarial activity against Plasmodium falciparum W2; format: functional, organism-based
[3] = tested on: Plasmodium falciparum; assay: Resistance index, ratio of EC50 for Plasmodium falciparum TM90-C2B to EC50 for Plasmodium falciparum W2; format: functional
[4] = tested on: J774; assay: Cytotoxicity against mouse J774 cells; format: cell-based
[5] = Liver blood index, ratio of EC50 for Plasmodium falciparum W2 to EC50 for Plasmodium berghei; format: functional
In short: (§1)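 Liver-stage EC50 measured in vitro against P. berghei. Liver blood index is the blood-stage EC50 divided by the P. berghei EC50, using either W2 or TM90-C2B as the blood-stage strain.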

[6] = Liver blood index, ratio of EC50 for Plasmodium falciparum TM90-C2B to EC50 for Plasmodium berghei; format: functional; in short: as §1
[7] = tested on: Plasmodium berghei; assay: Antimalarial activity against Plasmodium berghei; format: functional, organism-based
In short: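 In vitro liver-stage (exoerythrocytic) assay against P. berghei; the value is the EC50 (nM).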

COC(=O)c1c[nH]c2cc(OCc3ccccc3)ccc2c1=O
EC50 [1]: 8080 nM | EC50 [2]: 1830 nM | Ratio EC50 [3]: 4.42 | EC50 [4]: 18900 nM

COC(=O)c1c[nH]c2ccccc2c1=O
Ratio EC50 [5]: 54.8 | EC50 [1]: 6590 nM | EC50 [2]: 200 nM | Ratio EC50 [3]: 33 | Ratio EC50 [6]: 1810 | EC50 [4]: > 20000 nM | EC50 [7]: 3.65 nM

CCCCCc1cc2c(=O)c(C(=O)OC)c[nH]c2cc1OCCOc1ccccc1
EC50 [1]: 68.7 nM | EC50 [2]: 0.183 nM | Ratio EC50 [3]: 375 | EC50 [4]: > 20000 nM | EC50 [7]: < 0.56 nM

CCCc1cc2c(=O)c(C(=O)OC)c[nH]c2cc1OCCOc1ccccc1
EC50 [1]: 42.4 nM | EC50 [2]: 0.157 nM | Ratio EC50 [3]: 270 | EC50 [4]: > 20000 nM | EC50 [7]: < 0.06 nM

COC(=O)c1c[nH]c2cc(F)ccc2c1=O
EC50 [1]: 395 nM | EC50 [2]: 26.2 nM | Ratio EC50 [3]: 15.1 | EC50 [4]: > 20000 nM | EC50 [7]: > 100 nM

COC(=O)c1c[nH]c2cc(OCCOc3ccccc3)c(C)cc2c1=O
Ratio EC50 [5]: 0.013 | EC50 [1]: 499 nM | EC50 [2]: 2.01 nM | Ratio EC50 [3]: 248 | Ratio EC50 [6]: 3.28 | EC50 [4]: > 20000 nM | EC50 [7]: 152 nM

CCCCc1cc2c(=O)c(I)c[nH]c2cc1OCCOc1ccccc1
Ratio EC50 [5]: 0.482 | EC50 [1]: 6.04 nM | EC50 [2]: 1.23 nM | Ratio EC50 [3]: 4.91 | Ratio EC50 [6]: 2.37 | EC50 [4]: > 10000 nM | EC50 [7]: 2.55 nM

COC(=O)c1c[nH]c2ccc(-c3ccccc3)cc2c1=O
EC50 [1]: 7180 nM | EC50 [2]: 2090 nM | Ratio EC50 [3]: 3.44 | EC50 [4]: > 20000 nM | EC50 [7]: > 179 nM

CCCCc1cc2c(=O)c(C(C)=O)c[nH]c2cc1OCCOc1ccccc1
EC50 [1]: 378 nM | EC50 [2]: 9.67 nM | Ratio EC50 [3]: 39.1

CCCCc1cc2c(=O)c(C(=O)NCC)c[nH]c2cc1OCCOc1ccccc1
EC50 [1]: > 6120 nM | EC50 [2]: 206 nM | Ratio EC50 [3]: >29.7 | EC50 [4]: > 20000 nM

CCCCc1cc2c(=O)cc[nH]c2cc1OCCOc1ccccc1
Ratio EC50 [5]: 56.4 | EC50 [1]: 430 nM | EC50 [2]: 328 nM | Ratio EC50 [3]: 1.31 | Ratio EC50 [6]: 73.9 | EC50 [4]: > 20000 nM | EC50 [7]: 5.82 nM

CCCCc1cc2c(=O)c(C(=O)NC)c[nH]c2cc1OCCOc1ccccc1
Ratio EC50 [5]: 4.63 | EC50 [1]: 3980 nM | EC50 [2]: 13.3 nM | Ratio EC50 [3]: 299 | Ratio EC50 [6]: 1390 | EC50 [4]: > 20000 nM | EC50 [7]: 2.87 nM

CCCCc1ccc2[nH]ccc(=O)c2c1
Ratio EC50 [5]: 0.89 | EC50 [1]: > 12400 nM | EC50 [2]: 352 nM | Ratio EC50 [3]: >35.2 | EC50 [4]: > 20000 nM | EC50 [7]: 395 nM

COC(=O)c1c[nH]c2cc(-c3ccccc3)ccc2c1=O
EC50 [1]: 11300 nM | EC50 [2]: 2560 nM | Ratio EC50 [3]: 4.41 | EC50 [4]: > 20000 nM

COC(=O)c1c[nH]c2cc(OCCOc3ccccc3)ccc2c1=O
Ratio EC50 [5]: 9.79 | EC50 [1]: 73.6 nM | EC50 [2]: 2.8 nM | Ratio EC50 [3]: 26.3 | Ratio EC50 [6]: 257 | EC50 [4]: > 20000 nM | EC50 [7]: 0.286 nM

COC(=O)c1c[nH]c2ccc(OC)cc2c1=O
Ratio EC50 [5]: 6.05 | EC50 [1]: > 10700 nM | EC50 [2]: 482 nM | Ratio EC50 [3]: >22.2 | EC50 [4]: 6180 nM | EC50 [7]: 79.6 nM

COC(=O)c1c[nH]c2ccc(C(C)C)cc2c1=O
EC50 [1]: > 10200 nM | EC50 [2]: 354 nM | Ratio EC50 [3]: >28.8 | EC50 [4]: > 20000 nM

COC(=O)c1c[nH]c2ccc(Oc3ccccc3)cc2c1=O
EC50 [1]: 7060 nM | EC50 [2]: 381 nM | Ratio EC50 [3]: 18.5 | EC50 [4]: > 20000 nM

COC(=O)c1c[nH]c2cc(Cl)ccc2c1=O
EC50 [1]: 5800 nM | EC50 [2]: 2360 nM | Ratio EC50 [3]: 2.46 | EC50 [4]: > 20000 nM

CCCCc1cc2c(=O)c(Br)c[nH]c2cc1OCCOc1ccccc1
Ratio EC50 [5]: 0.248 | EC50 [1]: 48.7 nM | EC50 [2]: 4.64 nM | Ratio EC50 [3]: 10.5 | Ratio EC50 [6]: 2.6 | EC50 [4]: 8070 nM | EC50 [7]: 18.7 nM

CCCCc1ccc2[nH]cc(C(=O)OC)c(=O)c2c1
Ratio EC50 [5]: 1.93 | EC50 [1]: 222 nM | EC50 [2]: 1.58 nM | Ratio EC50 [3]: 141 | Ratio EC50 [6]: 271 | EC50 [4]: > 20000 nM | EC50 [7]: 0.819 nM

CCCCc1cc2c(=O)c(C#N)c[nH]c2cc1OCCOc1ccccc1
Ratio EC50 [5]: 15.7 | EC50 [1]: 3170 nM | EC50 [2]: 97.2 nM | Ratio EC50 [3]: 32.6 | Ratio EC50 [6]: 521 | EC50 [4]: > 20000 nM | EC50 [7]: 6.09 nM

COC(=O)c1c[nH]c2ccc(Oc3ccc(F)cc3)cc2c1=O
EC50 [1]: 5710 nM | EC50 [2]: 117 nM | Ratio EC50 [3]: 48.8 | EC50 [4]: > 20000 nM

COC(=O)c1c[nH]c2ccc(Cl)cc2c1=O
Ratio EC50 [5]: 13.2 | EC50 [1]: 82200 nM | EC50 [2]: 614 nM | Ratio EC50 [3]: 134 | Ratio EC50 [6]: 1760 | EC50 [4]: > 20000 nM | EC50 [7]: 46.6 nM

CCc1ccc2[nH]cc(C(=O)OC)c(=O)c2c1
EC50 [1]: > 10800 nM | EC50 [2]: 145 nM | Ratio EC50 [3]: >74.5 | EC50 [4]: > 20000 nM

COC(=O)c1c[nH]c2cc(OCCOc3ccccc3)c(OC)cc2c1=O
Ratio EC50 [5]: 0.396 | EC50 [1]: 11.1 nM | EC50 [2]: 6.93 nM | Ratio EC50 [3]: 1.6 | Ratio EC50 [6]: 0.634 | EC50 [4]: > 20000 nM | EC50 [7]: 17.5 nM

CCCCc1cc2c(=O)c(C(=O)NC(C)C)c[nH]c2cc1OCCOc1ccccc1
EC50 [1]: 5140 nM | EC50 [2]: 3340 nM | Ratio EC50 [3]: 1.54 | EC50 [4]: > 20000 nM

COC(=O)c1c[nH]c2cc(OCCOc3ccccc3)c(Br)cc2c1=O
Ratio EC50 [5]: 13.3 | EC50 [1]: 847 nM | EC50 [2]: 4.47 nM | Ratio EC50 [3]: 189.5 | Ratio EC50 [6]: 2520 | EC50 [4]: > 20000 nM | EC50 [7]: 0.336 nM

CCCCc1cc2c(=O)c(C(=O)OCC)c[nH]c2cc1OCCOc1ccccc1
Ratio EC50 [5]: 19.6 | EC50 [1]: 100 nM | EC50 [2]: 0.143 nM | Ratio EC50 [3]: 699 | Ratio EC50 [6]: 14300 | EC50 [4]: > 20000 nM | EC50 [7]: 0.007 nM

CCOc1ccc2[nH]cc(C(=O)OC)c(=O)c2c1
EC50 [1]: > 10100 nM | EC50 [2]: 292 nM | Ratio EC50 [3]: >34.6 | EC50 [4]: > 20000 nM

O=c1cc[nH]c2cc(OCCOc3ccccc3)ccc12
EC50 [1]: 7680 nM | EC50 [2]: 5960 nM | Ratio EC50 [3]: 1.29 | EC50 [4]: > 20000 nM | EC50 [7]: > 354 nM

CCc1cc2c(=O)c(C(=O)OC)c[nH]c2cc1OCCOc1ccccc1
Ratio EC50 [5]: 0.626 | EC50 [1]: 65.3 nM | EC50 [2]: 0.461 nM | Ratio EC50 [3]: 142 | Ratio EC50 [6]: 88.6 | EC50 [4]: > 20000 nM | EC50 [7]: 0.737 nM

CCCCc1cc2c(=O)c(Cl)c(C)[nH]c2cc1OCCOc1ccccc1
Ratio EC50 [5]: 0.616 | EC50 [1]: 67.7 nM | EC50 [2]: 6.92 nM | Ratio EC50 [3]: 9.79 | Ratio EC50 [6]: 6.03 | EC50 [4]: > 10000 nM | EC50 [7]: 11.2 nM

CCCCc1cc2c(=O)c(C(=O)N(C)C)c[nH]c2cc1OCCOc1ccccc1
Ratio EC50 [5]: 0.46 | EC50 [1]: > 6120 nM | EC50 [2]: 56.7 nM | Ratio EC50 [3]: >108 | Ratio EC50 [6]: > 27.7 | EC50 [4]: 15300 nM | EC50 [7]: 122 nM
